Data published in ChEMBL document CHEMBL5653611, “A combination of H2A.Z and H4 acetylation recruits Brd2 to chromatin during transcriptional activation” (PLoS Genet, 2012).
The source made the active and inactive calls.

Columns and labels:
HEK-293T [1] = assay: Effect on human 293T cells expressing YFP-Brd2 assessed as increase in protein immunoprecipitated cells at 200 nM for 2 hrs; format: functional, cell-based
How it was run: (§1)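 293T cells transfected with Flag-H2A.Z or Flag-H2A (for line 5, co-transfected with YFP-Brd2), treated with 200 nM for 2 hrs (DMSO vehicle) before harvest. Read-out by Western blot of input and of Flag IP of MNase-digested mononucleosomes, overnight at 4°C on M2-agarose.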

HEK293T = assay: Binding affinity to Brd2-H2A.Z protein-protein interaction in human 293T cells at 200 nM for 2 hrs by Western blotting analysis; format: cell-based; how it was run: as §1
HEK-293T [2] = assay: Effect on human 293T cells assessed as increase in histone acetylation at 200 nM for 2 hrs by Western blotting analysis; format: functional, cell-based; how it was run: as §1
LNCaP [3] = assay: Inhibition of Brd2-PSA protein-protein interaction in DHT stimulated human LNCaP cells at 125 to 250 nM measured for 60 mins by ChIP analysis; format: cell-based; conditions: dose 125-250 nM
How it was run: (§2)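 LNCaP cells held 72 hrs in phenol-red-free RPMI with 5% charcoal-stripped FBS, pretreated with compound, then stimulated with 10 nM DHT (ethanol control). Brd2 occupancy at enhancer and promoter regions measured by ChIP 60 min after stimulation.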

LNCaP [4] = assay: Effect on human LNCaP cells assessed as decrease in KLK2 mRNA expression pretreated with compound for 24 hrs followed by androgen stimulation for 24 hrs by RT-qPCR analysis; format: functional, cell-based; conditions: dose 125-500 nM
How it was run: (§3)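 LNCaP cells grown 72 hrs in phenol-red-free RPMI with 5% charcoal-stripped FBS, pretreated with compound, then stimulated with 10 nM DHT (ethanol vehicle for controls). Transcript levels measured by RT-qPCR.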

LNCaP [5] = assay: Inhibition of Brd2-KLK2 protein-protein interaction in DHT stimulated human LNCaP cells at 125 to 250 nM measured for 60 mins by ChIP analysis; format: cell-based; conditions: dose 125-250 nM; how it was run: as §2
LNCaP [6] = assay: Antiproliferative activity against human LNCaP cells for 24 hrs by MTS assay; format: functional, cell-based; conditions: dose 125-500 nM
How it was run: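 LNCaP cells seeded in 96-well plates and grown 24 hrs, then exposed to a range of concentrations (DMSO vehicle control) for 24 hrs. MTS reagent added and absorbance read at 490 nm.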

LNCaP [7] = assay: Effect on human LNCaP cells assessed as decrease in PSA mRNA expression pretreated with compound for 24 hrs followed by androgen stimulation for 24 hrs by RT-qPCR analysis; format: functional, cell-based; conditions: dose 125-500 nM; how it was run: as §3
LNCaP [8] = assay: Effect on DHT stimulated human LNCaP cells assessed as decrease in histone acetylation at 125 to 250 nM measured for 60 mins by ChIP analysis; format: functional, cell-based; conditions: dose 125-250 nM
LNCaP [9] = assay: Inhibition of Brd2-H2A.Z protein-protein interaction in human LNCaP cells at 125 to 250 nM by Western blotting analysis; format: cell-based; conditions: dose 125-250 nM

CC(/C=C/C(=O)NO)=C\[C@@H](C)C(=O)c1ccc(N(C)C)cc1
active: Activity (HEK-293T [1]) | Activity (HEK293T) | Activity (HEK-293T [2])

Cc1sc2c(c1C)C(c1ccc(Cl)cc1)=N[C@@H](CC(=O)OC(C)(C)C)c1nnc(C)n1-2
active: inhibition (LNCaP [3]) | Activity (LNCaP [4]) Dose-Dependent Effect | inhibition (LNCaP [5]) | Activity (LNCaP [6]) Dose-Dependent Effect | Activity (LNCaP [7]) Dose-Dependent Effect | Activity (LNCaP [8]) | inhibition (LNCaP [9])
